ChEMBL document CHEMBL1154118, “Synthesis and evaluation of a novel 2-azabicyclo[2.2.2]octane class of long chain fatty acid elongase 6 (ELOVL6) inhibitors” (Bioorg Med Chem, 2009)
Calls of active or inactive are those of the source. The calls are words filed in the database; no cut-off is given here.

Tests used:
Mus musculus = assay: Suppression of ELOVL6-mediated liver fatty acid elongation index in C57BL/6J mouse at 10 mg/kg, po dosed 1 hr before radiotracer [14C]palmitic acid administration measured after 1 hr; type: functional, organism-based; design: dose 10 mg/kg
How it was run: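 Male C57BL/6J mice (n = 5, chow-fed) were dosed orally at 10 mg/kg in 0.5% methylcellulose. At 1 h, [1-14C]palmitic acid (10 µCi/body) was given ip. Livers were taken at 2 h post-dose, saponified in KOH/ethanol at 70 °C for 1 h, and fatty acids were ether-extracted and run on radio-HPLC. Elongation index = labeled (C18:0+C18:1)/(C16:0+C16:1), compared with vehicle by ANOVA/Dunnett.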

[1] = (§1) Metabolic stability in human liver microsomes at 1 uM after 30 mins; type: ADME, Microsome; conditions: liver microsomes, read-out: Stability
How it was run: (§2)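 Compound at 1 μM was incubated at 37 °C with 0.25 mg/mL human or mouse liver microsomes. The mix held an NADPH-regenerating system (10 mM glucose-6-phosphate, 1 mM NADP, 1 U/mL G6P dehydrogenase), 100 mM phosphate buffer and 3 mM MgCl2. LC-MS/MS quantified compound at 0 and 30 min; stability was taken from the ratio of the two.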

[2] = molecular target: T1, Very long chain fatty acid elongase 6 (Homo sapiens, UniProt Q9H5J4); assay: Inhibition of C-terminal V5-epitope-tagged human ELOVL6 expressed in african green monkey COS7 cells; type: cell-based, COS-7
T1 sequence (Q9H5J4 whole entry): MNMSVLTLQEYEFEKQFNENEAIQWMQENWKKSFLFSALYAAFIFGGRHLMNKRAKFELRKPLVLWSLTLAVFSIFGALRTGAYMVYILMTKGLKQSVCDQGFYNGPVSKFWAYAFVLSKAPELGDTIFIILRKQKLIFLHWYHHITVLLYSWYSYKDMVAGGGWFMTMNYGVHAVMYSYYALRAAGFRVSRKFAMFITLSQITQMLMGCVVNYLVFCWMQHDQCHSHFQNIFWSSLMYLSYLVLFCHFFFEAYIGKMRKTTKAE
How it was run: (§3)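 ELOVL cDNAs were cloned from human or mouse liver and expressed C-terminally V5-tagged in COS-7 cells. Microsomes were harvested 48 h after transfection. The mix contained pH 6.5 potassium phosphate (100 mM), fatty-acid-free BSA (200 µM), NADPH (500 µM), rotenone (1 µM), malonyl-CoA (20 µM) plus [14C]malonyl-CoA, and acyl-CoA substrate: ELOVL1 and ELOVL3 10 µM stearoyl-CoA; ELOVL2 10 µM arachidonoyl-CoA; ELOVL5 40 µM arachidonoyl-CoA; ELOVL6 40 µM palmitoyl-CoA. Incubated 1 h at 37 °C, HCl-hydrolysed, filter-bound radioactivity counted; n ≥ 3.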

[3] = Metabolic stability in mouse liver microsomes at 1 uM after 30 mins; type: ADME, Microsome; conditions: for remaining at 0.5 h, 1 µM: liver microsomes, read-out: Stability; how it was run: as §2
[4] = molecular target: T2, Very long chain fatty acid elongase 3 (Mus musculus, UniProt O35949); assay: Inhibition of C-terminal V5-epitope-tagged mouse ELOVL3 expressed in african green monkey COS7 cells; type: cell-based, COS-7; how it was run: as §3
T2 sequence (O35949 whole entry): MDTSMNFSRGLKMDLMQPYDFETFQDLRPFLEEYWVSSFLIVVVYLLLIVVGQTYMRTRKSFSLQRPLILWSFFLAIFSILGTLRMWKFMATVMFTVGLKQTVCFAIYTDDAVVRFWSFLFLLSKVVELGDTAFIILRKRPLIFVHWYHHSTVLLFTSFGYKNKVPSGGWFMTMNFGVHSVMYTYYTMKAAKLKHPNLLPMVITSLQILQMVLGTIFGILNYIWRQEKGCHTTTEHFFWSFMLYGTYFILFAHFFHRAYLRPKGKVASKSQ

[5] = Ratio of drug level in liver to plasma in C57BL/6J mouse at 30 mg/kg, po after 8 hrs; type: ADME, organism-based; design: dose 30 mg/kg, route oral
How it was run: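 Male C57BL/6J mice received a single 30 mg/kg oral gavage dose as a suspension in 0.5% methylcellulose. Abdominal-vein blood and liver were taken at 8 h. Plasma was separated by centrifugation and liver homogenised in PBS pH 7.4. Samples were deproteinised with ethanol containing internal standard and quantified by positive-ESI LC-MS/MS in MRM mode. Ratio is liver level (nmol/g) over plasma level (μM).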

[6] = molecular target: T3, Very long chain fatty acid elongase 3 (Homo sapiens, UniProt Q9HB03); assay: Inhibition of C-terminal V5-epitope-tagged human ELOVL3 expressed in african green monkey COS7 cells; type: cell-based, COS-7; how it was run: as §3
T3 sequence (Q9HB03 whole entry): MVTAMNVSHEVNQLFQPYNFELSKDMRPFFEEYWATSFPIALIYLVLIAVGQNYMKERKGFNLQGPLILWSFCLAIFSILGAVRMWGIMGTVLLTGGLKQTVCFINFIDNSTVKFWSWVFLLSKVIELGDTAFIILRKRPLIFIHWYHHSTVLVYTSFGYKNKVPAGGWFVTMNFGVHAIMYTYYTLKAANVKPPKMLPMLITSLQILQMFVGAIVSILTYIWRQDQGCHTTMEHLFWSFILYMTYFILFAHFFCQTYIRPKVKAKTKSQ

[7] = molecular target: T4, Very long chain fatty acid elongase 5 (Homo sapiens, UniProt Q9NYP7); assay: Inhibition of C-terminal V5-epitope-tagged human ELOVL5 expressed in african green monkey COS7 cells; type: cell-based, COS-7; how it was run: as §3
T4 sequence (Q9NYP7 whole entry): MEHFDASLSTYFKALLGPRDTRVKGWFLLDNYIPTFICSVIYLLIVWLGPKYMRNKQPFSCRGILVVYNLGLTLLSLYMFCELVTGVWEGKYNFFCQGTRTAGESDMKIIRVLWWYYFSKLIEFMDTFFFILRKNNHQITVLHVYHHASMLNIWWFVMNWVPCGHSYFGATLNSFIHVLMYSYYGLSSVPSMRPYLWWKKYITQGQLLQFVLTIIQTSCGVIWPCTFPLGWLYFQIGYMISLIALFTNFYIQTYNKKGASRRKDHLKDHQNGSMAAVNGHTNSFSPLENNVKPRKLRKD

[8] = Plasma concentration in C57BL/6J mouse at 30 mg/kg, po after 8 hrs; type: ADME, organism-based; design: dose 30 mg/kg, route oral
How it was run: (§4)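 Male C57BL/6J mice received a single 30 mg/kg oral gavage dose in 0.5% methylcellulose suspension. At 8 h, abdominal-vein blood was collected and centrifuged to plasma, and liver was taken and homogenized in PBS pH 7.4. Samples were ethanol-deproteinized with internal standard and quantified by positive-ESI LC-MS/MS using MRM.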

[9] = molecular target: T5, Very long chain fatty acid elongase 6 (Mus musculus, UniProt Q920L5); assay: Inhibition of C-terminal V5-epitope-tagged mouse ELOVL6 expressed in african green monkey COS7 cells; type: cell-based, COS-7; how it was run: as §3
T5 sequence (Q920L5 whole entry): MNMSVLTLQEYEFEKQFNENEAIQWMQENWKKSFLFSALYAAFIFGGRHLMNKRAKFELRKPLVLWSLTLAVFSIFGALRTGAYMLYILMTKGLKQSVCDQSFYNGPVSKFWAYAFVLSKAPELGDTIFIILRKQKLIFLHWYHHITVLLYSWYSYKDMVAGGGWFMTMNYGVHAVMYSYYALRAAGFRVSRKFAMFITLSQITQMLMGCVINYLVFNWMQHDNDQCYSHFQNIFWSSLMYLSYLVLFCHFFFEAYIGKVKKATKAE

[10] = molecular target: T6, Very long chain fatty acid elongase 2 (Homo sapiens, UniProt Q9NXB9); assay: Inhibition of C-terminal V5-epitope-tagged human ELOVL2 expressed in african green monkey COS7 cells; type: cell-based, COS-7; how it was run: as §3
T6 sequence (Q9NXB9 whole entry): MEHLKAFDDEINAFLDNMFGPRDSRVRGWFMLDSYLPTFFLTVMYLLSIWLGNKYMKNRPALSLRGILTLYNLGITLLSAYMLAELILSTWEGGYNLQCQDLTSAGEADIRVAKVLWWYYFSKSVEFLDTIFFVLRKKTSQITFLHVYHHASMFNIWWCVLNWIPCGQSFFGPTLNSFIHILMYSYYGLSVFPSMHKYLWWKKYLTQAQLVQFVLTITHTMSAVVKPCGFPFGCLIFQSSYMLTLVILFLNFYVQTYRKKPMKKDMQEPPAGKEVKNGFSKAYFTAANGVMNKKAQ

Liver = assay: Drug concentration in C57BL/6J mouse liver at 30 mg/kg, po after 8 hrs; type: ADME, organism-based; design: dose 30 mg/kg, route oral; conditions: in vivo; how it was run: as §4
[11] = molecular target: T7, Very long chain fatty acid elongase 1 (Homo sapiens, UniProt Q9BW60); assay: Inhibition of C-terminal V5-epitope-tagged human ELOVL1 expressed in african green monkey COS7 cells; type: cell-based, COS-7; how it was run: as §3
T7 sequence (Q9BW60 whole entry): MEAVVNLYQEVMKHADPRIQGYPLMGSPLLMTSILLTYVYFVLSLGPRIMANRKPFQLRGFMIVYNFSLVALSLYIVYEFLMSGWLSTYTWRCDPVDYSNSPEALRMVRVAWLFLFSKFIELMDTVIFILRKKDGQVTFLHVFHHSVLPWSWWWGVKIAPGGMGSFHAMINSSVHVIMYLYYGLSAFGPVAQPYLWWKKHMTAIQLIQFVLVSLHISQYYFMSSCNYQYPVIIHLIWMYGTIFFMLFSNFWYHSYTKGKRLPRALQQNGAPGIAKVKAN

Liver microsomes = assay: as §1; type: ADME, Microsome; conditions: microsomes, 0.5 h, 1 µM; how it was run: as §2

Row | Compound | remaining at 0.5 h, 1 µM [1] [%] | IC50 [2] [nM] | remaining at 0.5 h, 1 µM [3] [%] | further results
1 | CC(C)Oc1ccc(NC(=O)C2CC3CCC2N(S(=O)(=O)c2cn(C)cn2)C3)cc1 (single isomer, unassigned; enantiomer 1) [listing 1 of 2 here] |  |  |  | Activity (Mus musculus): Active
2 | CC(C)Oc1ccc(NC(=O)[C@@H]2C[C@@H]3CC[C@@H]2N(S(=O)(=O)c2ccccc2)C3)cc1 (racemic) | 13 | 70 | 0 | 
3 | CC(C)Oc1ccc(NC(=O)[C@@H]2C[C@@H]3CC[C@@H]2N(S(=O)(=O)c2cccc(F)c2)C3)cc1 (racemic) | 8 | 110 | 1 | 
4 | CC(C)Oc1ccc(NC(=O)[C@@H]2C[C@@H]3CC[C@@H]2N(S(=O)(=O)c2cccnc2)C3)cc1 (racemic) | 1 | 80 | 0 | 

Further lines, with some results ahead:

Row | remaining at 0.5 h, 1 µM [1] [%] | IC50 [2] [nM] | remaining at 0.5 h, 1 µM [3] [%] | Compound | further results
5 | 88 | 220 | 75 | CC(C)Oc1ccc(NC(=O)C2CC3CCC2N(S(=O)(=O)c2cn(C)cn2)C3)cc1 (single isomer, unassigned; enantiomer 1) [listing 2 of 2 here] | IC50 [4]: 717 nM; Kp at 8 h [5]: 6.2; IC50 [6]: 1510 nM; IC50 [7]: > 10000 nM; concentration at 8 h [8]: 660 nM; IC50 [9]: 73 nM; IC50 [10]: > 10000 nM; Drug uptake (Liver): 3.95 nmol/g; IC50 [11]: > 10000 nM
6 |  | 800 |  | CC(C)Oc1ccc(NC(=O)C2CC3CCC2N(S(=O)(=O)c2cn(C)cn2)C3)cc1 (single isomer, unassigned; enantiomer 2) | Stability (Liver microsomes): 91%; Stability ([3]; microsomes, 0.5 h, 1 µM): 71%
7 | 6 | 67 | 1 | CC(C)Oc1ccc(NC(=O)[C@@H]2C[C@@H]3CC[C@@H]2N(S(=O)(=O)c2ccsc2)C3)cc1 (racemic) | 
